Measurements from paper PMC8593914 (Experimental and Therapeutic Medicine, 2021).

Experiments:
mice = details: cited from earlier work
LH and FSH = details: Japanese quail; cited from earlier work
GnRH neurons = details: cited from earlier work
kisspeptin = experiment: SPR binding of RFRP-3 to immobilized kisspeptin; set-up: species or system rat; details: Biacore T200
In short: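 Kisspeptin at 20 µg/ml in sodium acetate pH 5.5 was coupled to a CM5 chip (5,720 RU). Running buffer was PBS-P: 10 mM phosphate, 2.7 mM KCl, 137 mM NaCl, 0.05% P20, pH […]. Test peptide at 3.125–50 µM went over the detection and reference channels at 4 °C: 60 s injection, 15 µl/min, 15 min dissociation. Regeneration used 10 mM glycine-HCl pH 2.0 for 30 s; kinetic parameters were fitted.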

SIKPSAYLPLRFa [GnIH, gonadotropin-inhibitory hormone]
expression levels of glucose transporter 4 (mice): increased the expression levels of glucose transporter 4
food intake (mice): increased food intake
glucose uptake / glucose transporter 8 expression (mice): reduced glucose uptake by downregulating the expression levels of glucose transporter 8
synthesis of triglycerides in adipose tissue (mice): increased the synthesis of triglycerides in adipose tissue
testosterone synthesis (mice): reduced testosterone synthesis
secretion of LH and FSH (LH and FSH): inhibit the secretion of LH and FSH in the brain of Japanese quail

RFamide-related peptide-3 [RFRP-3]
secretion of GnRH and expression and secretion of gonadotropin (GnRH neurons): inhibit the secretion of GnRH via its receptor on GnRH neurons, thus acting on the pituitary system to inhibit the expression and secretion of gonadotropin, LH and FSH
direct binding to kisspeptin (in words) (kisspeptin): could bind directly to kisspeptin
